Here are results for 30 compounds from ChEMBL document CHEMBL1129643 (J Med Chem, 1996).

The ED50 is the dose at which the effect has come halfway, by size or by number of responders. Low readings indicate greater potency, high ones weaker potency. The term IC50 denotes the concentration at which inhibition is half-maximal. Lower therefore signals higher potency.

Experiment [1] has as its system Rattus norvegicus. As to the kind of experiment: Effective dose was measured to inhibit 50% of quipazine induced head twitches in rat after 24 hr r of subcutaneous administration. It counts as functional. As to conditions: sc. In a few lines:
(§1)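 Rats received test compound sc or po, 2 or 24 h before quipazine (15 µmol/kg, sc). Head twitches were counted 30–40 min after quipazine. Counts were expressed as percent of a quipazine-treated control group, with at least four animals per dose.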

The subject of experiment [2] is Rattus norvegicus. As to the kind of experiment: Effective dose was measured to inhibit 50% of quipazine induced head twitches in rat after 2 hr of subcutaneous administration. The class given is functional. As to conditions: sc. In a few lines: as §1
Experiment [3] is filed under the species Rattus norvegicus. The experiment in a line: Effective dose was measured as fifty percent inhibition of Pergolide induced rotations in rat. The class given is functional. In a few lines:
(§2)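 Rats with unilateral 6-OHDA lesions were given pergolide (0.050 µmol/kg, sc) to induce contralateral circling. Test compound was injected sc 2 h before pergolide. The effect of each dose was expressed as percent of the mean of control sessions held one week before and one week after the test session for each rat. At least four rats were used per dose.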

Experiment [4] deals with Rattus norvegicus. The experiment in a line: Antagonism of Pergolide-Induced Circling Behavior in rats with unilateral 6-OHDA Lesions after 2 hr of sc injection. It counts as functional. In a few lines:
as §2

Experiment [5] deals with Rattus norvegicus. As to the kind of experiment: Effective dose was measured to inhibit 50% of quipazine induced head twitches in rat after 24 hr of peroral administration. As to conditions: po.
Experiment [6] addresses 5-hydroxytryptamine receptor 2A (Rattus norvegicus, UniProt P14842). The experiment in a line: Binding affinity to serotonin 5-hydroxytryptamine 2A receptors using a radioligand [3H]ketanserin binding assay in rat cortical membranes. The class given is cell membranes.
The target of experiment [7] is T1, Alpha-1A adrenergic receptor (Rattus norvegicus, UniProt P43140).
T1 sequence (P43140 whole entry): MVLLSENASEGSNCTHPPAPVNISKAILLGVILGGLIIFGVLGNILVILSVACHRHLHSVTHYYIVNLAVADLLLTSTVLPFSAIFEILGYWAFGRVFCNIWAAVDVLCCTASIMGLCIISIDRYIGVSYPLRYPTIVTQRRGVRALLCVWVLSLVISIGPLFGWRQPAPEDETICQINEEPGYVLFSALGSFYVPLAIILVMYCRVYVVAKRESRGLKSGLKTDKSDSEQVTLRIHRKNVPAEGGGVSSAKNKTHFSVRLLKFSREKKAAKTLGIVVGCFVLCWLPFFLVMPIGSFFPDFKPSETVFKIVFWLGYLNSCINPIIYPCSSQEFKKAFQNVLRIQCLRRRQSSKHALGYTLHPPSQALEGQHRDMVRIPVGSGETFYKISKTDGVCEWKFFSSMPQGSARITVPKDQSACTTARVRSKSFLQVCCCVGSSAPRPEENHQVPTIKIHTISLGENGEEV
As to the kind of experiment: Binding affinity to the alpha-1 adrenergic receptor using a radioligand [3H]prazosin binding assay in rat brain membranes. The class given is cell membranes.

Experiment [8] has as its target D(2) dopamine receptor (Rattus norvegicus, UniProt P61169). As to the kind of experiment: Binding affinity to dopamine receptor D2 using a [3H]-spiperone binding assay in rat cortical membranes. It counts as cell membranes.
For experiment [9], the system named is Rattus norvegicus. The experiment in a line: Effective dose was measured to inhibit 50% of quipazine induced head twitches in rat after 24 hr r of peroral administration. The class given is functional. The conditions noted are these: po. An outline of the steps:
as §1

Bounds are passed on as bounds.

Sequence of 5-hydroxytryptamine receptor 2A (P14842 whole entry): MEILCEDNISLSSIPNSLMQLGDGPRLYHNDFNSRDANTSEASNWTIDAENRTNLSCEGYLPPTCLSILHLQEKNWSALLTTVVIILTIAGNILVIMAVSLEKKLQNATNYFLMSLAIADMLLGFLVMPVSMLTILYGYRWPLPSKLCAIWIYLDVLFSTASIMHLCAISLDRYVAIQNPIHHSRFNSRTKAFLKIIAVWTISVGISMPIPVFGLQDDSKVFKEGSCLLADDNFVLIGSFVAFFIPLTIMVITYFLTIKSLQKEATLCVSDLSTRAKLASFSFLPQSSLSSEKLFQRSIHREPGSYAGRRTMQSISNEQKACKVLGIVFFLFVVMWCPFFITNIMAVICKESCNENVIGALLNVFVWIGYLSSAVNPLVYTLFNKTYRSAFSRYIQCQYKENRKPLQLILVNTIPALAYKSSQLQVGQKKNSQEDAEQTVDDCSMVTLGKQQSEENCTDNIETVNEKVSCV
Sequence of D(2) dopamine receptor (P61169 whole entry): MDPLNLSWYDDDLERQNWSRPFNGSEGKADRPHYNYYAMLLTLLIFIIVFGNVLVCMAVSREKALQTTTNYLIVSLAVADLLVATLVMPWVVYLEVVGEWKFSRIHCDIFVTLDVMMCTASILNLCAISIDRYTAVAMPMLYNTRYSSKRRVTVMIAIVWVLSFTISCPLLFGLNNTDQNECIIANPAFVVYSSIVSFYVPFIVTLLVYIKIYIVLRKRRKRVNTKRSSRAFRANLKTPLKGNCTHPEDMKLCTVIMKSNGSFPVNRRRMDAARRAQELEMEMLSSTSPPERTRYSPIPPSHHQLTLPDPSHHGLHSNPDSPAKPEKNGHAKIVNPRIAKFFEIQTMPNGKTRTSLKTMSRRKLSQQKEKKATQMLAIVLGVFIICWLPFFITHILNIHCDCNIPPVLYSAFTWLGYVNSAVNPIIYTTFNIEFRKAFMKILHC

Take `Cc1nc2sccn2c(=O)c1CCN1CCC(=C(c2ccc(F)cc2)c2ccc(F)cc2)CC1` [RITANSERIN]: the ED50 in [1] was 0.98 µmol/kg; in experiment [2], 0.1 µmol/kg; in experiment [3], above 21 µmol/kg.
With `CC(C)N1CCN(CCN2CCC(c3cn(-c4ccc(F)cc4)c4cc(Cl)ccc34)CC2)C1=O`, the ED50 in experiment [4] is above 17 µmol/kg; in [1] it was 0.052 µmol/kg; in experiment [2], 0.11 µmol/kg; in experiment [5] it was 0.055 µmol/kg.
Take `CC(C)N1CCN(CCN(C)CCc2cn(-c3ccc(F)cc3)c3cc(Cl)ccc23)C1=O`: the IC50 in [6] stood at 5.8 nM; in [7], 400 nM; in experiment [8] it was 190 nM.
`CN(C)CCOc1cn(-c2ccc(F)cc2)c2cc(Cl)ccc12` came in with an IC50 in experiment [7] of 170 nM.
For the compound `CN(C)CCSc1cn(-c2ccc(F)cc2)c2ccc(Cl)cc12`, the IC50 in experiment [6] worked out at 42 nM; in [7], 820 nM.
For `CN(C)CCCCc1cn(-c2ccc(F)cc2)c2ccc(Cl)cc12`, the figures for the IC50 in experiment [6], in experiment [7] and in experiment [8] were 100 nM, 310 nM and 4800 nM, respectively.
Turning to `CN(CCOc1cn(-c2ccc(F)cc2)c2cc(Cl)ccc12)CCN1CCNC1=O`, the ED50 in experiment [2] worked out at 0.63 µmol/kg; in experiment [9], 0.25 µmol/kg. The IC50 in [7] was determined as 41 nM.
On to `CN(CCc1cn(-c2ccc(F)cc2)c2cc(Cl)ccc12)CCN1CCNC1=O`, for which the IC50 is 0.95 nM in [6], 14 nM in experiment [7] and 590 nM in experiment [8].
For `CN(CCCCN1CCNC1=O)Cc1cn(-c2ccc(F)cc2)c2ccc(Cl)cc12`, the 50% inhibitory concentration (IC50) in experiment [6] was 110 nM; in [7], above 100 nM; in [8], 20 nM.
For `CN(C)CCCOc1cn(-c2ccc(F)cc2)c2ccc(Cl)cc12`, the IC50 in experiment [6] is 27 nM; in [7], above 100 nM; in [8], 24 nM.
Take `CN(CCOc1cn(-c2ccc(F)cc2)c2ccc(Cl)cc12)CCN1CCNC1=O`: the ED50 was 3.6 µmol/kg in experiment [4], above 9.1 µmol/kg in experiment [1] and 0.32 µmol/kg in experiment [2]. The compound further displayed an IC50 in [7] of 5.7 nM.
`CN(CCN1CCNC1=O)Cc1cn(-c2ccc(F)cc2)c2ccc(Cl)cc12` gave an IC50 in [7] of 23 nM.
For the compound `O=C1NCCN1CCN1CCC(c2cn(-c3ccc(F)cc3)c3ccc(Cl)cc23)CC1` [SERTINDOLE], the ED50 in [4] is 3.7 µmol/kg; in experiment [1], 0.03 µmol/kg; in experiment [2], 0.035 µmol/kg; in experiment [9], 0.039 µmol/kg.
The compound `CN(C)CCOc1cn(-c2ccc(F)cc2)c2ccc(Cl)cc12` had an IC50 in experiment [7] of 17 nM.
In turn, `CNc1cc(OC)c(C(=O)N[C@H]2CCN(Cc3ccccc3)[C@H]2C)cc1Cl` [NEMONAPRIDE] displayed an ED50 in [4] of 0.0057 µmol/kg. The compound also registered an IC50 in [6] of 49 nM.
Consider `CN(C)CCc1cn(-c2ccc(F)cc2)c2ccc(Cl)cc12`, for which the IC50 in [7] stood at 40 nM.
Same read-out and setting: the same measure for `CN(C)Cc1cn(-c2ccc(F)cc2)c2ccc(Cl)cc12`: 18 nM.
As for `CN(C)CCc1cn(-c2ccc(F)cc2)c2cc(Cl)ccc12`, the IC50 in experiment [6] stood at 5.5 nM; in [7] it was 130 nM; in experiment [8] it was 650 nM.
With `Fc1ccc(-n2cc(OCCN3CCCCC3)c3cc(Cl)ccc32)cc1`, in [7], the IC50 was found to be 32 nM.
The same measure, in the same setting: under `CCN(CCOc1cn(-c2ccc(F)cc2)c2ccc(Cl)cc12)CCN1CCNC1=O` stands 12 nM; under `CN(CCCN1CCNC1=O)CCc1cn(-c2ccc(F)cc2)c2ccc(Cl)cc12`, 14 nM.
As to `CN(CCCc1cn(-c2ccc(F)cc2)c2ccc(Cl)cc12)CCN1CCNC1=O`, the IC50 in [7] was 43 nM.
Regarding `CN(CCCN1CCNC1=O)CCc1cn(-c2ccc(F)cc2)c2cc(Cl)ccc12`, the values for the 50% effective dose (ED50) in [1] and in experiment [2] were 8.5 µmol/kg and 4.7 µmol/kg, respectively. Further, the IC50 in [6] is 1.9 nM; in experiment [7], 54 nM; in experiment [8], 400 nM.
In experiment [7], `CN(C)CCCc1cn(-c2ccc(F)cc2)c2ccc(Cl)cc12` returned an IC50 of 73 nM.
Same read-out and setting: under `C#CCN(CCOc1cn(-c2ccc(F)cc2)c2ccc(Cl)cc12)CCN1CCNC1=O` stands 88 nM; under `Fc1ccc(-n2cc(OCCN3CCOCC3)c3cc(Cl)ccc32)cc1`, 110 nM.
In turn, `CN1CCN(CCOc2cn(-c3ccc(F)cc3)c3ccc(Cl)cc23)CC1` displayed an ED50 in experiment [4] of 0.048 µmol/kg. The IC50 in experiment [6] turned out to be 100 nM; in experiment [7] it was 150 nM; in experiment [8], 2.4 nM.
In the case of `CN(CCSc1cn(-c2ccc(F)cc2)c2ccc(Cl)cc12)CCN1CCNC1=O`, the IC50 in [7] worked out at 650 nM; in experiment [8] it was 790 nM.
`CN(CCc1cn(-c2ccc(F)cc2)c2ccc(Cl)cc12)CCN1CCNC1=O`: the IC50 in experiment [7] turned out to be 15 nM.
`CC(C)N1CCN(CCN(C)CCOc2cn(-c3ccc(F)cc3)c3cc(Cl)ccc23)C1=O`: the half-maximal inhibitory concentration (IC50) in experiment [7] was 600 nM.
